Compound activity deposited in PubChem by several laboratories.
This is a sample that favours compounds with a hit; in the whole collection about 3.8% have one here.
V-ATPase pH – regulators of yeast V-ATPase proton transport; response, % at 10 µM; S. cerevisiae, pHLuorin cytosolic pH fluorescence; actives 0.37% (n = 350,000); in the data active means response mostly above about 7.3%, no sharp cut-off; inactive means mostly below about 5.4%; further: actives read high
rCAG binder – r(CAG) repeat RNA binding; TO-PRO-1 dye displacement fluorescence; inhibition, % at 3 µM; actives 1.3% (n = 370,000); AID 651821;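 active means inhibition above the plate cutoff, the mean of all test compounds on that plate plus 3 SD, cut at about 35% in these data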;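 further: 0% = DMSO alone and 100% = 100 µM mitoxantrone as full dye displacement; higher means more dye released from RNA so lower well fluorescence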
T cell HTS – T cell immune modulators affecting CD8 T cell-vesicle binding. response (vesicle binding), % at 7 µM. 2C CD8+ T cell-vesicle binding, flow cytometry; active compounds read low. actives 0.068% (n = 330,000). AID 2052;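 active means response, share of CD8 T cells binding vesicles, and their 90th percentile fluorescence all below set limits, cut at about 80% in these data, passing the limit was not always enough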;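 further: values below 100% mean blocked vesicle binding to the CD8+ T cells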
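Also added: QL9-peptide-loaded Drosophila micro-vesicles bearing Ld, ICAM-1 and B7-1; Test system: purified 2C TCR transgenic mouse naive CD8+ T cells; Measured by: cytometric PE anti-B7-1 and Alexa647 anti-CD8 signals after 1% paraformaldehyde fixation; Timing: binding step 1.5 h, 37 °C, antibody labelling 20 min, ice.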
MPTP inh – blocks calcium-induced mitochondrial swelling; AID 602449; isolated mouse mitochondria, Ca2+ swelling absorbance, 30 min; inhibition, % at 10 µM; actives 1.4% (n = 360,000);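 active means inhibition of 50% or more, scaled per plate between neutral and stimulator controls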;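 further: 0% = DMSO wells given calcium and 100% = 1 mM EGTA wells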
Granule exo inh – blocks lytic granule exocytosis; TALL-104 LAMP-1 surface exposure, flow cytometry; cells stimulated with thapsigargin and PMA; inhibition, % at 10 µM; actives 0.66% (n = 360,000);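 active means inhibition above about 55%, limit read from the data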
Beta2AR agonist – human beta-2 adrenergic receptor agonism by FAP | Am2.2-beta2AR cells, FAP receptor internalization, flow cytometry | actives 0.43% (n = 340,000) | P07550 | response, % (concentration not given with the values);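 active means response above a set limit, near 3 SD of response in nonfluorescent compounds, cut at about 42% in these data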
Target sequence (P07550 whole entry, looked up): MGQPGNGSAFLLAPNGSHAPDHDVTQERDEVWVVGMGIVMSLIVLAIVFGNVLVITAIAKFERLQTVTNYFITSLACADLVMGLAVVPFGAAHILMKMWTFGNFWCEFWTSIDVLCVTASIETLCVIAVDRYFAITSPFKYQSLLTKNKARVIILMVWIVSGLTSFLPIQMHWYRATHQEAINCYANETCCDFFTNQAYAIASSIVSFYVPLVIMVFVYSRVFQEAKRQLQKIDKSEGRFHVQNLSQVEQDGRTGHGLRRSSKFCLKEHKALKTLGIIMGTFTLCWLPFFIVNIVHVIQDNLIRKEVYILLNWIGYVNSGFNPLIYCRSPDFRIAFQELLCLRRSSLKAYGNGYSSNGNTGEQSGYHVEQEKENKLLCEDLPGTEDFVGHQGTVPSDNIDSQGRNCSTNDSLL
rCAG bind conf – r(CAG) RNA repeat binding, confirmation; shares compounds with rCAG binder; TO-PRO-1 dye displacement fluorescence; inhibition, % at 3 µM; actives 70% (n = 4,300); AID 652065;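 active means inhibition above a per-plate cutoff, the mean inhibition of sample wells plus 3 SD, cut at about 35% in these data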;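 further: loss of TO-PRO-1 fluorescence as compound displaces dye from 1x1 AA loop RNA; 0% = DMSO only wells and 100% = 100 µM mitoxantrone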
dCAG dye counter – disrupts DNA CAG TO-PRO-1 complex, flagging rCAG hits. shares compounds with rCAG binder. d(CAG) DNA oligo TO-PRO-1 dye displacement, fluorescence. inhibition, % at 3 µM. actives 94% (n = 4,300). AID 652068;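 active means inhibition above its plate's cutoff, the mean test-well inhibition plus 3 SD, cut at about 4.8% in these data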;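 further: 0% = DNA dye mix with DMSO and 100% = 100 µM mitoxantrone; hits displace the dye from DNA and so lower well fluorescence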
* hit, by the source's call; x = no result shown.

SMILES | V-ATPase pH | rCAG binder | T cell HTS | MPTP inh | Granule exo inh | Beta2AR agonist | rCAG bind conf | dCAG dye counter
Cc1cc(NS(=O)(=O)c2ccc(Nc3nc(-c4ccc(O)cc4)cs3)cc2)no1 | 4 | 52* | 208 | 0 | 0 | 7 | 33 | 9.7*
O=C(Cn1cc(COc2ccc(-n3cccc3)cc2)nn1)NS(=O)(=O)c1ccccc1C(F)(F)F | x | 64* | x | -2 | -10 | x | 65* | 18*
C=CS(=O)(=O)N(Cc1ccc(F)cc1)C(=C)C(=O)OC | x | 3 | x | x | x | x | x | x
O=C(c1cc(O)c(O)c([N+](=O)[O-])c1)c1ccccc1F | -6 | 35* | 530 | 0 | -4 | 12 | 35* | 6.4*
O=C(O)c1ccc(Cl)c(S(=O)(=O)N(Cc2ccccc2)c2ccc(F)cc2)c1 | -2 | 54* | x | 4 | 2 | 5 | 48* | 13*
O=C(O)c1cccc(-n2cccc2C=C2C(=O)c3ccccc3C2=O)c1 | -5 | 57* | 226 | -1 | 10 | -8 | 47* | 14*
CC[C@@H](CCCc1ccc(F)cc1)CN(Cc1ccc(OC)cc1)S(=O)(=O)c1ccc(C)cc1 | x | 7 | x | x | x | x | x | x
Cn1nc(-c2ccccc2)cc1NC(=O)c1ccccc1 | 1 | 0 | 183 | 0 | -1 | 5 | x | x
O=C(O)c1ccc(Cl)c(S(=O)(=O)Nc2cccc(C(=O)Nc3cccc(C(F)(F)F)c3)c2)c1 | 8 | 39* | 0 | 4 | 2 | 13 | 24 | 7.9*
Cc1c(CCC(=O)N[C@@H](C)C(=O)O)c(=O)oc2c(C)c3oc4c(c3cc12)CCCC4 | -2 | 43* | 151 | 1 | -12 | 1 | 39* | 8.8*
C=CC[C@]12C[C@@]3(O[C@H](c4ccc(C(F)(F)F)cc4)N=C3C[C@H](c3ccc(OC)cc3)[C@H]1C)N(Cc1ccncc1)C2=O | x | 4 | x | x | x | x | x | x
CCOc1ccc(-n2c(SCC(=O)Nc3ccc(S(=O)(=O)Nc4cc(C)nc(C)n4)cc3)nnc2-c2ccco2)cc1 | x | 40* | x | x | x | x | 40* | 14*
CC(Oc1ccc(Cl)cc1Cl)C(=O)NC1=NN(c2ccccc2)C(=O)C1 (stereo not drawn) | -3 | 58* | 397 | 1 | 4 | 2 | 53* | 25*
CC(C)CNc1cccc2c1S(=O)(=O)N(Cc1cn(Cc3ccc(C(F)(F)F)cc3)nn1)Cc1ccccc1O2 | x | 6 | x | x | x | x | x | x
O=C(N/N=C/c1ccccc1F)NC12CC3CC(CC(C3)C1)C2 | -2 | -4 | 50 | 1 | -4 | 9 | x | x
COc1ccc(-n2c(SCC(=O)c3ccc4ccccc4c3)nnc2-c2ccccc2)cc1 | x | 12 | x | x | x | x | x | x
O=c1ccc2ccc(O[C@@H]3O[C@H](CO[C@@H]4OC[C@](O)(CO)[C@H]4O)[C@@H](O)[C@H](O)[C@H]3O)cc2o1 | 1 | 11 | 198 | -2 | 7 | -10 | x | x
CC(C)(C)S(=O)(=O)N1Cc2cc(CO)ccc2[C@@H]1CCO | x | 5 | x | x | x | x | x | x
CCCOc1ccc(/C=N/Nc2cccc([N+](=O)[O-])c2)c(O)c1 | 2 | 25 | 136 | 26 | 4 | 7 | x | x
Cc1c(Nc2cc(N3CCOCC3)c3nonc3c2[N+](=O)[O-])c(=O)n(-c2ccccc2)n1C | x | x | 465 | x | x | x | x | x
Cc1cc2oc(C(=O)Nc3ccc(S(=O)(=O)Nc4ncccn4)cc3)c(C)c2cc1Cl | 0 | 2 | 383 | 2 | -12 | 29 | x | x
COc1cc(NS(=O)(=O)c2ccc(Nc3nc(-c4ccccc4)cs3)cc2)nc(OC)n1 | -1 | 87* | 247 | -2 | -2 | 8 | 83* | 54*
O=C(COC(=O)c1ccc(Sc2ncn[nH]2)c([N+](=O)[O-])c1)Nc1cccc(Cl)c1F | x | 21 | x | x | x | x | x | x
